Source: PubChem
Only some compounds are listed: those with a hit (about 4.2% of all), similar ones and a draw of the others.
UPR XBP1 act: activators of adaptive XBP1 UPR arm, primary screen, cell-based, CHO-XBP1 luciferase reporter, luminescence, uHTS. IRE1-XBP1 UPR activation; percent of tunicamycin response, DMSO as zero. activation, % at 20 µM. 330,000 compounds, 0.33% hits;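 active = versus positive control, 20 µM dose yields 30% or more activation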
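Material: CHO cell line with stable XBP1 luciferase reporter; buffer or medium: F12 medium containing 10% fetal bovine serum; compound: single point, 20 µM final compound, 1% DMSO; incubation: 6 h treatment, 37 °C; measured by: glow luminescence from Steady-Glo reagent; evaluation: activation, % of tunicamycin; control set: tunicamycin high, DMSO low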
CHOP inh: inhibitors of CHOP promoter induction, primary screen, cell-based, unfolded protein response, luciferase reporter; CHO-K1 CHOP-promoter luciferase, tunicamycin-induced, 15-18 h; inhibition, % at 10 µM; 220,000 compounds, 3.8% hits; AID 2732, 2010;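 active = compounds that reduced the stress-induced luciferase reporter signal by more than about 70% of percent inhibition, limit read from the data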
ANO1 activ: TMEM16A chloride channel activators or potentiators, primary screen, cell-based, HTS; Anoctamin-1 (Mus musculus), Q8BHY3; HEK293 TMEM16A/YFP-H148Q/I152L, iodide quench fluorescence; stronger effect = lower value; B-score at 10 µM; 340,000 compounds, 0.3% hits;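 active = fluorescence-ratio B-score plate-corrected deviation score at least 3 library SD below zero, with starting fluorescence score within 5 deviations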;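 also: channel opened by trigger with iodide after compound preincubation; score built on the fluorescence ratio of max minus min over baseline; more negative score means more quench and so TMEM16A activation or potentiation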
Target sequence (Q8BHY3 whole entry, looked up): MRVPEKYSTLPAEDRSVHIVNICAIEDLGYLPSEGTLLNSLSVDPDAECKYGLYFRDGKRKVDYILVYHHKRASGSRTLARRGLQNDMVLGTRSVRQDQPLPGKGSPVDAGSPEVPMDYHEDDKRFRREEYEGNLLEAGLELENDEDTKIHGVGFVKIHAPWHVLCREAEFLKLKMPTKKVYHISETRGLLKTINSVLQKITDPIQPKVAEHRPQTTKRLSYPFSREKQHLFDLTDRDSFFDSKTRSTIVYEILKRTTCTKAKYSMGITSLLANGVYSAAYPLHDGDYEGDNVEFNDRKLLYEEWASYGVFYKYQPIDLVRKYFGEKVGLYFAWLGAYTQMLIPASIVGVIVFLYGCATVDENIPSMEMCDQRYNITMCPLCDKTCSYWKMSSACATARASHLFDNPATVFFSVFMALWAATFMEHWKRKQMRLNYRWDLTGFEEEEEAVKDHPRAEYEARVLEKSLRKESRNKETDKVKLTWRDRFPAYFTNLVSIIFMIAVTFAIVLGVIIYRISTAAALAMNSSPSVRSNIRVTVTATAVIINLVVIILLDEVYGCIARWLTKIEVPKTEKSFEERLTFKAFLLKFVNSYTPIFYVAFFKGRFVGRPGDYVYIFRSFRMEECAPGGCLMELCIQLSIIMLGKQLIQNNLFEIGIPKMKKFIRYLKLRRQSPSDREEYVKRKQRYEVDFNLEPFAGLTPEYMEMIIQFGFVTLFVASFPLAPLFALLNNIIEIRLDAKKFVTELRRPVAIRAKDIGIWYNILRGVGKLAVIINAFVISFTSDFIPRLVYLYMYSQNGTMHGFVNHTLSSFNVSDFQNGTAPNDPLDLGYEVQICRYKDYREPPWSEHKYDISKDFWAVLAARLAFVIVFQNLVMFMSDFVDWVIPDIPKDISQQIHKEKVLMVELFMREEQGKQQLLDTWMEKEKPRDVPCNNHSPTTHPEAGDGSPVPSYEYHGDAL
Hep lipid drop: inhibitors of hepatocyte lipid droplet formation, primary screen, imaging, high-throughput imaging, BODIPY stain; AML12 mouse hepatocytes, oleate lipid droplets; inhibition, % at 6.5 µM; 240,000 compounds, 0.4% hits;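 active = lipid droplet intensity inhibited by at least 50%, with more than 500 cells counted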
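Test system: AML12 hepatocytes (mouse); reagent: oleate loading, 100 µM; dosing: one dose, 6.5 µM compound; incubation: overnight exposure; signal: fluorescence imaging, 20x objective, two fields per well; read-out basis: % inhibition of corrected integrated BODIPY droplet signal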
CHOP UPR activ: activators of apoptotic CHOP UPR arm, primary screen, cell-based, CHO-CHOP luciferase reporter, luminescence, uHTS. AID 449763, 2010. UPR activation; percent of tunicamycin response over DMSO baseline. activation, % at 10 µM. 330,000 compounds, 0.34% hits;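 active = at 10 µM dose, activation of 40% or more, normalized to positive control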
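System: CHO-CHOP luciferase reporter cell line | Buffer or medium: F12 medium containing 10% fetal bovine serum | Doses: One dose, 10 µM in 0.5% DMSO | Times: 6 h compound exposure at 37 °C after overnight seeding | Signal: Luciferase luminescence | Read-out: % activation vs tunicamycin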
ANO1 block: TMEM16A chloride channel inhibitors, primary screen, cell-based, HTS | HEK293 TMEM16A/YFP iodide influx fluorescence, ionomycin | normalized B-score (activity score, 25-100; higher = stronger inhibition) at 10 µM | 310,000 compounds, 1.2% hits | Anoctamin-1 (Mus musculus), Q8BHY3;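 active = ratio plate-corrected score three or more library SD toward inhibition, starting fluorescence score within five deviations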;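 also: score derived from kinetic fluorescence span divided by baseline fluorescence per well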
Of the large screens only hits and unclear results are named; the others gave an inactive call.

CC(=O)Nc1ccc(S(=O)(=O)Nc2cc(C)cn(Cc3ccccc3)c2=O)cc1	none (no result: CHOP inh)
O=S(=O)(c1ccc(Cl)cc1)N1CCN(Cc2c[nH]c3ccccc23)CC1	CHOP inh 71
CCCN=C(C)c1c(-c2ccccc2)[nH]n(-c2nc3ccccc3s2)c1=O	CHOP inh 72
O=C(Nc1ccccc1[N+](=O)[O-])c1cccnc1Cl	none
Cc1cccn2cc(-c3ccc(S(=O)(=O)N4CCOCC4)cc3)nc12	CHOP inh 70.8 (no result: Hep lipid drop)
COC(=O)c1ccc(NC(=O)CCCN2C(=O)NC(C)(C)C2=O)cc1	none (no result: CHOP inh, Hep lipid drop, ANO1 block)
CCN(CC)C(=O)CN(c1ccc2c(c1)OCO2)S(C)(=O)=O	none
Cc1ccc(C(=O)N/C(=C\c2ccc(-c3ccc(Br)cc3)o2)C(=O)NCCCN(C)C)cc1	ANO1 activ -8.2
O=C(CCCOc1ccc(Cl)cc1Cl)N/N=C/c1cccc([N+](=O)[O-])c1	CHOP inh 75.9
COc1cccc(/C=N/Nc2cc(-n3nc(C)cc3-c3ccccc3)ncn2)c1O	CHOP inh 92
Cc1cc(NC(=O)CN(C)CC(=O)Nc2ccc(F)c(F)c2F)no1	none (no result: CHOP inh, Hep lipid drop, ANO1 block)
Cc1nnc(NC(=O)c2ccc(S(=O)(=O)N3CC(C)CC(C)C3)cc2)o1 (centres undefined)	none (no result: CHOP inh)
COc1ccc2cc3c(N)nn(C(=O)Cc4c[nH]c5ccccc45)c3nc2c1	CHOP inh 79
O=C1CC(NCCC2=CCCCC2)C(=O)N1c1cccc(Cl)c1Cl (centres undefined)	none (no result: ANO1 activ, Hep lipid drop)
CC(C)(C)C1COc2ccccc2N1C(=O)c1ccccc1Cl (centres undefined)	ANO1 activ -15 (no result: CHOP inh)
Cc1ccccc1C(=O)NNS(=O)(=O)c1cccc([N+](=O)[O-])c1	none (no result: CHOP inh)
Cc1[nH]nc(-c2ccc(O)cc2O)c1-c1nc2ccccc2s1	none
C=Cn1cc[n+](CC(=O)C(C)(C)C)c1	none
Cc1[nH]c2ccccc2c1C(=O)/C=C\c1ccccc1Cl	CHOP inh 73.8
Cc1cc(C)n(CCOC(=O)c2sc3ccccc3c2Cl)n1	CHOP inh 74 (no result: Hep lipid drop)
COc1ccc(OC)c(NC(=O)CSc2ncnc3c2cnn3-c2ccccc2Cl)c1	CHOP inh 80.2
COc1cc(C(=O)NCc2ccc(-c3nc4ccccc4o3)cc2)cc(OC)c1OC	CHOP inh 71
COc1ccc(-c2n[nH]c(C)c2-c2ccc(Cl)cc2)c(O)c1OC	CHOP inh 90
Cc1ccc(Cl)cc1NC(=O)COC(=O)c1ccc(N2CCCC2)c([N+](=O)[O-])c1	none (no result: ANO1 activ)
Cc1cc(O)c2c(c1)C(=O)c1cc(O)cc(O)c1C2=O	ANO1 block 100 (no result: Hep lipid drop)
COCCN=c1scc(-c2ccccc2)n1/N=C/c1c[nH]c2ccccc12	CHOP inh 72.7
C=CCn1c(SCCNC(C)=O)nc2cc(-c3ccccc3)sc2c1=O	none (no result: CHOP inh)
CCOC(=O)Nc1ccc2c(c1)N(C(=O)CN(C)C)c1ccccc1CC2	ANO1 block 100 (no result: CHOP inh)
O=C(O)c1ccc(N/N=C/c2ccc(-c3ccccc3Cl)o2)cc1	none
O=C1c2ccccc2C(=O)N1CCCCSc1nc2ccccc2c(=O)n1CCCN1CCOCC1	none
COC(=O)c1ccc(CNC(=O)Cn2cnc3c(SC)nc(N)nc32)cc1	none (no result: CHOP inh, Hep lipid drop, ANO1 block)
CCC(O)C1CCN(C(=O)c2ccc(OC3CCN(Cc4ccccn4)CC3)cc2)CC1 (centres undefined)	none (no result: CHOP inh)
CC1CCCC2(C1)NC(=S)N(c1ccccc1)N2 (centres undefined)	none (no result: Hep lipid drop)
